Compound activity (PubChem BioAssay)
An excerpt weighted towards active compounds, which were near 12% of everything screened.
RAM inhibit = inhibitors of the yeast RAM network, primary screen, dse1pr::URA3 reporter, 5-FOA selection; S. cerevisiae dse1pr::URA3 reporter, 5-FOA growth OD615, 2 d; analog-sensitive cbk1-as2 kinase mutant strain; inhibition, % at 50 µM; 190,000 tested, 1.8% active;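 active means inhibition above a set limit, 3 SD over mean compound inhibition, cut at about 8.4% in these data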;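 further: inhibition rescues growth on 5-FOA so higher OD means more RAM inhibition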
L major viab = Leishmania major promastigote growth inhibition, primary screen; Leishmania major promastigotes, resazurin fluorescence viability; inhibition, % at 10 µM; 200,000 tested, 9% active; in the data active means inhibition above about 50%;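 further: promastigotes grown with compound for 44 hours at 28 °C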
ABCG2 inh = ABCG2 efflux pump inhibitors, primary screen, multiplex with ABCB1, IgMXP3 cells, flow cytometry; Broad substrate specificity ATP-binding cassette transporter ABCG2 (Homo sapiens), Q9UNQ0; JC-1 efflux; inhibition, % at 6.6 µM; 190,000 tested, 0.1% active;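 active means inhibition above 80%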
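System: two drug-resistant human cell lines, ABCG2 and ABCB1; controls: nicardipine high and DMSO low controls; times: 10 min exposure at 25 °C with rotation, no wash; detection: flow cytometry of retained JC-1 fluorescence; read-out basis: percent efflux inhibition, scaled nicardipine 100% to DMSO 0%; doses: one concentration, 6.6 µM final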
ABCB1 inh = ABCB1 efflux pump inhibitors, primary screen, cell-based, multiplex, flow cytometry, ABCG2 counter-screen. ATP-dependent translocase ABCB1 (Homo sapiens), P08183. CCRF-Adr cells, JC-1 efflux. 190,000 tested, 0.067% active. inhibition, % at 6.6 µM. AID 1326, 2008; in the data active means inhibition above about 40%;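 further: higher value means more JC-1 retained so stronger ABCB1 efflux block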
Target sequence (P08183 whole entry, looked up): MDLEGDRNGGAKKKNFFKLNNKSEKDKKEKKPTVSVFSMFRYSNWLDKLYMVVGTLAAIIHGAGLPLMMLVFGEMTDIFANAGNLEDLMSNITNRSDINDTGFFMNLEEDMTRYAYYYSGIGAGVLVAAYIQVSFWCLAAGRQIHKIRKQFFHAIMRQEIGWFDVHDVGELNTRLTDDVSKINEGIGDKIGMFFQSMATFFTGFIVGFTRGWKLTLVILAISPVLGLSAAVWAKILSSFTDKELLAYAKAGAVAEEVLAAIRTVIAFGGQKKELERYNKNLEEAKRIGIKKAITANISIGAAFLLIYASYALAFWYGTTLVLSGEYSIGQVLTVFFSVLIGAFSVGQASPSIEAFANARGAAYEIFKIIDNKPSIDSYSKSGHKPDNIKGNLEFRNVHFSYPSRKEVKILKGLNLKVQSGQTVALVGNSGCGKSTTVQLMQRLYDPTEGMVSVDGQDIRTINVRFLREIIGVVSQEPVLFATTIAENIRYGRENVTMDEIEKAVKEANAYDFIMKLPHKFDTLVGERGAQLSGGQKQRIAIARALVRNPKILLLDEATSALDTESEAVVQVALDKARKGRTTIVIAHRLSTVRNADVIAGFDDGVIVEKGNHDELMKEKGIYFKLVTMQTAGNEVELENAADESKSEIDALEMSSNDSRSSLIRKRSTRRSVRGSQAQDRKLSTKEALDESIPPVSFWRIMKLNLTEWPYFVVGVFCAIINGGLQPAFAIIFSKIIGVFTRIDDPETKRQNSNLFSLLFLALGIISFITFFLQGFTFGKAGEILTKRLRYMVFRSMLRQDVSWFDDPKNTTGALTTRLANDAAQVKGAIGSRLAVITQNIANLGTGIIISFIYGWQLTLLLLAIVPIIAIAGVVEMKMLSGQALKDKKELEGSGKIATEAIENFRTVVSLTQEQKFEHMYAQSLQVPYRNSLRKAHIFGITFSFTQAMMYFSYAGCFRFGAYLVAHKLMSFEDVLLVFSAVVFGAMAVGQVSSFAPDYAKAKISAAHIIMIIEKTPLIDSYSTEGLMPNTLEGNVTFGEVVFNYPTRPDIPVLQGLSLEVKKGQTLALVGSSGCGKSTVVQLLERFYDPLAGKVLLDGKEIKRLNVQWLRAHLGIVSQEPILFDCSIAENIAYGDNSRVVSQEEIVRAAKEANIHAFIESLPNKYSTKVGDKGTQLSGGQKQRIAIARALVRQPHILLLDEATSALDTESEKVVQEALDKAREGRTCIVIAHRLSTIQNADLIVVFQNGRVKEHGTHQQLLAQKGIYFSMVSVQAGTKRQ
WT yeast gro inh = growth inhibition of WT strain, primary screen, mitochondrial fusion inhibitor project, WT and mutant strains, chemical genetic. mitochondrial fusion phenotypic screen. inhibition, % at 10 µM. 190,000 tested, 2.1% active; in the data active means inhibition above about 58%; tested in S. cerevisiae
Hits are given with their value; - = inactive; . = not tested or not shown.

SMILES	RAM inhibit	L major viab	ABCG2 inh	ABCB1 inh	WT yeast gro inh
COc1ccc(C)cc1NC(=O)C(=O)N/N=C(\C)CC(=O)Nc1cccnc1	-	-	-	-	-
CCOC(=O)C1CCCN(CCC(=O)Nc2ccccc2)C1 (stereo not drawn)	-	-	.	.	-
O=C(/C(=N\Nc1ccccc1)Sc1nnnn1-c1ccccc1)c1ccccc1	-	-	-	-	-
Cc1ccc(CN=c2c([N+](=O)[O-])nn(-c3cccc(C)c3)n2O)cc1	-	-	-	-	-
CN(C)/C=C/C(=O)c1ccccc1OCc1cnc(Cl)s1	-	-	-	-	-
Cc1cccc(NC(=S)N/N=C/c2c[nH]c3ccccc23)c1	-	-	-	-	-
COc1ccccc1CNC(=O)C1CCN(S(=O)(=O)c2c(C)noc2C)CC1	-	99.9	-	-	-
CCC(C)NC(=O)C(=O)NCC1CCCN1CC (stereo not drawn)	-	-	-	-	-
COc1ccc(C2C(C#N)=C3NC(=O)c4c(sc5c4CCCCC5)N3C3=C2C(=O)CC(C)(C)C3)cc1 (stereo not drawn)	-	88	-	-	-
COc1ccc(-n2c(-c3ccc(F)cc3)cnc2SCC(=O)NCc2ccco2)cc1	-	100.0	-	-	-
CCN(CC)CC(C)(C)NS(=O)(=O)c1ccc(Cl)cc1	-	70.8	-	-	-
COc1ccccc1-c1noc(-c2cc(OC)c(OC)c(OC)c2)n1	-	-	-	-	-
CC1(C)C=Cc2c(c3c(c4c(=O)c(-c5ccc(O)cc5)coc24)OC(C)(C)CC3)O1	-	-	-	-	71.4
Cc1ccc(OP(=O)(Nc2c(C)n(C)n(-c3ccccc3)c2=O)Oc2ccc(C)cc2)cc1	-	68.5	-	-	-
Cc1ccc2nc(N(CCCN(C)C)C(=O)COc3ccc(Cl)cc3)sc2c1	-	-	-	-	91.0
O=S(=O)(c1ccccc1)N1CCN(Cc2ccccc2C(F)(F)F)CC1	-	92.0	-	-	-
CC(=O)NCCn1c(SCC#N)nc2ccccc2c1=O	-	-	-	-	-
Cc1ccc(NC(=O)c2ccccc2Br)cc1S(=O)(=O)N(C)C	-	-	-	-	-
O=C(N/N=C/c1ccc(O)cc1)c1[nH]c2ccc(Br)cc2c1-c1ccccc1	-	-	-	-	-
COc1ccc2oc(C(=O)c3ccccc3)c(NC(=O)CN3CCN(C)CC3)c2c1	-	98.0	-	-	-
COc1ccc2cc3cc(C(=O)NCCCN4CCc5ccccc5C4)sc3nc2c1	-	95.5	-	-	-
CCCCn1c(=N)n(CCOc2ccc(C)cc2)c2ccccc21	-	97	-	.	-
COCCCNC(=O)c1cc(=O)n(Cc2ccc(Cl)cc2)c2ccccc12	-	-	-	-	-
Cc1cc(O)c(C(C)C)cc1NC(=O)c1cccc(Cl)c1	-	-	-	-	-
CCOc1ccc(NC(=S)N(Cc2ccc(N(C)C)cc2)Cc2ccco2)cc1	-	-	-	-	59
SMILES	RAM inhibit	L major viab	ABCG2 inh	ABCB1 inh	WT yeast gro inh
COc1ccccc1CNC(=O)CSc1nnc2ccc(-c3cccnc3)nn12	-	-	-	-	-
O=C(CSc1nnc(NC(=O)C2CC2)s1)NCc1ccco1	-	59	-	-	-
O=C(Nc1cccc(Cl)c1)OCc1cncs1	-	77.9	-	-	-
COc1ccc(C)cc1S(=O)(=O)N(CC(=O)Nc1ccc2c(c1)OCCO2)Cc1ccccc1	-	73.8	-	-	-
N#Cc1c(NCCN)nc(-c2ccco2)c2c1CCCC2	-	100	-	-	-
C=CC[n+]1c(-c2ccc(Cl)cc2Cl)csc1Nc1ccc(NC(C)=O)cc1	-	52.5	-	-	86.1
O=C(N/N=C/c1cccnc1)C1CC1(c1ccccc1)c1ccccc1 (stereo not drawn)	-	-	-	-	-
CCCCCCCCOC(=O)C[N+](C)(C)C/C=C(/C)Cl	-	67.4	-	-	-
Cc1cc(C)c(S(=O)(=O)CCC(C)C)c(=O)[nH]1	-	-	-	-	-
Cc1ccc(N2C(=O)N(CC(=O)N3CCOCC3)C(=O)C2C)cc1 (stereo not drawn)	-	-	-	-	-
FC(F)(F)c1nc2ccccc2nc1N/N=C/c1c(Cl)cccc1Cl	-	-	-	-	-
CCOc1ccc(CNc2ccc(S(N)(=O)=O)cc2)cc1	-	-	-	-	-
CC(C)(C)NS(=O)(=O)c1ccc(NC(=O)C(Sc2ccccc2)c2ccccc2)cc1 (stereo not drawn)	-	55.7	-	-	-
